Compounds with a hit are over-represented: about 1.7% of the library has one in this group of screens.
F508del corr: CFTR F508del correction in bronchial cells; activity (quench increase), % at 7.58 µM; AID 720511; CFBE cells, YFP halide quenching; stimulated with forskolin plus potentiator P3; % fluorescence drop versus neutral controls; 350,000 tested, 0.36% active;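 active = mean added fluorescence quench of at least 8% versus neutral control, with both replicates also reaching 8%; inconclusive = only one of the mean or replicate conditions met; inactive = mean below 8% and not both replicates reaching 8%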;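 also: cells transiently co-express mutant CFTR-F508del with the halide-sensitive YFP; corrector assay measuring rescue of mutant channel to the surface after 24 h compound exposure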
Ecoli rRNA inh: selective bacterial rRNA inhibition in E. coli; GFP signal change (wild-type ribosome), % (concentration not given with the values); AID 720706; E. coli WT GFP vs humanized-ribosome RFP mutants, fluorescence, 24 h; stronger effect = lower value; DMSO median 0, no signal -100; 350,000 tested, 1.6% active;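 active = significant combined selectivity score with lowered wild-type GFP, culture density cut under 30%, mutant RFP and density less affected; inactive = any of these conditions unmet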
CaV13 FRET inh: Primary screen for inhibitors of IQ motif and Ca2+-dependent inactivation inhibitor domain binding in CACNA1D, Förster resonance energy transfer in living cells, …; 340,000 tested, 0.098% active; HEK cells, CFP/YFP FRET ICDI-IQ, plate reader, 10 min; percent FRET-ratio fall versus neutral wells; AID 743397; inhibition, % at 12.3 µM;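 active = mean replicate inhibition of at least 30% and at least 1% of replicates passing that level; inconclusive = only one of the two criteria is met; inactive = neither criterion is met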
Cneo AK release: Cryptococcus neoformans lysis via adenylate kinase release. 360,000 tested, 0.2% active. C. neoformans lysis, adenylate kinase release luminescence, 4 h; normalised: neutral wells 0, clomiphene wells 100. lysis activity, % at 15 µM;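 active = mean lysis activity across replicates of at least 80%, whatever share of replicates individually reach that level; inactive = mean lysis activity below 80%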
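read-out = cell lysis signal | test system = log-phase Cryptococcus neoformans yeast cells | input = cells at 5 × 10^6 per mL | medium = fresh YPD growth medium | signal = luminescent adenylate kinase detection reagent | timing = 4 h at 37 °C static, read 1 h later | dosing = single dose | controls = Clomiphene as positive lysis control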
AID977621: growth inhibition of wild-type GFP E. coli, dose response, H69 mutant RFP, cherry-pick. shares compounds with Ecoli rRNA inh. E. coli wild-type GFP strain growth, fluorescence, 24 h. activity change, negative = inhibition at 50 µM. 1,900 tested, under 10 active. AID 977621;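 active = Wild-type ribosome reporter drop at least double the humanized mutant ribosome reporter drop, growth loss under a set limit; inconclusive = no clear call, values can overlap the other calls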;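 also: wild-type GFP and H69 mutant RFP strains grown together 50/50 in each well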
AID977628: E. coli growth inhibition, wild-type GFP versus h24 humanized RFP strain, dose response, h24 mutant RFP vs wild-type GFP, cherry-pick; E. coli WT GFP strain growth, fluorescence, 24 h; AID 977628; 1,900 tested, under 10 active; activity change, negative = inhibition at 50 µM; shares compounds with Ecoli rRNA inh;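 active = compound lowering the normal-ribosome reporter at least twice as much as the humanized-ribosome reporter, growth loss under a set limit; inconclusive = no clear call, values can overlap the other calls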;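 also: wild-type GFP and h24 humanized RFP strains co-cultured 1 to 1 per well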
Numbers stand for hits; n = inactive; u = inconclusive; x = no result given.

SMILES | F508del corr | Ecoli rRNA inh | CaV13 FRET inh | Cneo AK release | AID977621 | AID977628
O=C(COc1ccc(Br)cc1)Nc1ccc(C(=O)Nc2ccccc2C(=O)O)cc1 | n | -27.5 | n | n | n | n
Cc1noc(C)c1NC(=O)Nc1cccc2c1O[C@H](CN(C)C(=O)Nc1cccc3ccccc13)[C@H](C)CN([C@@H](C)CO)C2=O | n | n | x | n | x | x
O=C(NCC[C@@H]1CC[C@@H](NC(=O)C2CCOCC2)[C@@H](CO)O1)c1ccc(F)cc1 | n | n | x | n | x | x
COC(=O)CC#C[C@H](C)[C@@H](NS(=O)(=O)c1ccc(C)cc1)C1CCCCC1 | n | n | n | x | x | x
CC(=O)c1c(C)[nH]c(C(=O)Nc2nc(C)cs2)c1C | n | -21 | n | n | n | n
CN(C(=O)c1ccc(F)cc1)c1ccc(OCC(=O)Nc2ccccc2C(=O)O)cc1 | n | -13.8 | n | n | n | u
CC(OC(=O)COc1ccccc1)C(=O)NC1CCCC1 (stereo not drawn) | n | -17.9 | n | n | x | n
COc1cc(OC)cc(C(=O)Nc2ccc(C(=O)Nc3ccccc3OC)cc2)c1 | n | -21.6 | n | n | n | u
COc1cc2cc(C(=O)Nc3ccc4c(c3)OCCO4)[nH]c2cc1OC | n | -20.6 | n | n | n | n
CC(=O)N1CCOc2ccc(S(=O)(=O)N(C)c3ccc(C)cc3)cc21 | n | -21.4 | n | n | n | x
Cc1ccc(C)c(-n2nnnc2SCC(=O)c2ccc3c(c2)NC(=O)CO3)c1 | x | x | n | n | x | x
O=C(Nc1ccc(Nc2ccccc2)cc1)c1ccc(F)cc1 | n | -21.1 | n | n | n | n
O=C1CCCN1CCCNc1ncnc2c1[nH]c1ccc(Cl)cc12 | x | -22.9 | x | n | n | x
C[C@H]1CN([C@@H](C)CO)C(=O)c2cc(-c3cccc(F)c3)cnc2O[C@H]1CN(C)C(=O)Nc1cc(F)ccc1F | n | n | x | n | x | x
O=C(Nc1ccc(Br)cc1)c1cccnc1N1CCCCC1 | n | -34 | n | n | n | n
CO[C@@H]1CN(C)C(=O)c2ccc(NC(=O)C3CCCCC3)cc2OC[C@H](C)NC[C@H]1C | n | n | x | n | x | x
COc1cc2c(c(OC)c1OC)C(c1ccc3c(c1)OCO3)CC(=O)O2 (stereo not drawn) | n | -20 | n | n | n | n
Brc1ccc(-c2nc3c4ccccc4ccn3c2Cc2ccccc2)cc1 | n | -22 | n | x | n | n
O=C(NNC(=O)C1CCC1)c1ccc(Br)cc1 | n | n | n | n | x | x
CCOC(=O)c1c(C)nsc1NCc1ccccc1 | n | -28.9 | n | x | n | x
COc1cccc(S(=O)(=O)N[C@@H]2CC[C@@H](CC(=O)NCc3ccc(Cl)cc3)O[C@H]2CO)c1 | n | n | x | n | x | x
CS(=O)(=O)N(CC(=O)N1CCc2ccccc2C1)c1cccc(Br)c1 | n | -22.6 | n | n | n | u
COc1ccc(-c2cn(CC[C@@H]3CC[C@@H](NC(=O)NC(C)C)[C@H](CO)O3)nn2)cc1 | n | n | x | n | x | x
COc1ccc(-c2csc(NC(=O)c3ccoc3C)n2)cc1 | n | -25.0 | n | x | x | n
CCOc1ccc2[nH]c3c(NCCN(C)C)ncnc3c2c1 | n | -13.4 | n | n | n | u
SMILES | F508del corr | Ecoli rRNA inh | CaV13 FRET inh | Cneo AK release | AID977621 | AID977628
C/C=C/c1ccc2c(c1)[C@@H]1[C@@H](CCN1S(=O)(=O)c1ccccc1C)[C@H](CO)N2 | n | n | x | x | x | x
CC(C)NC(=O)Nc1ccc2c(c1)CC(=O)N([C@H](C)CO)C[C@H](C)[C@H](CN(C)Cc1ccc(Cl)c(Cl)c1)O2 | n | n | x | n | x | x
Cc1nnc2sc(SCC(=O)Nc3ccc(Br)cc3)nn2c1=O | n | -23.8 | n | x | n | x
COc1ccc(C(=O)Nc2cccc3ccccc23)cc1 | n | -18.7 | n | n | n | n
C[C@H]1CN([C@@H](C)CO)S(=O)(=O)c2ccc(C#CCC3CCCC3)cc2O[C@H]1CN(C)C(=O)c1cnccn1 | n | n | x | n | x | x
O=C(NCc1ccc(F)cc1)[C@@H]1[C@@H](CO)[C@@H]2Cn3c(ccc(C4=CCCCC4)c3=O)[C@H]1N2 | x | n | x | n | x | x
O=C1C2C=C(Br)[C@H](C[C@@H]2OCCCCCCO)[C@@]12CO2 | n | x | x | n | x | x
CC(=O)N(C)C[C@H]1Oc2c(NS(C)(=O)=O)cccc2C(=O)N(C)C[C@@H]1C | x | n | x | x | x | x
C(/C=C/c1ccccc1)=N/N1CCN(c2ccccc2)CC1 | x | x | n | n | x | x
O=C(Nc1ccc(C(F)(F)F)cc1)C1CCN(c2cnccn2)CC1 | n | -31 | n | n | n | n
C[C@H](CO)N1C[C@H](C)[C@H](CN(C)CC2CC2)Oc2cc(C#Cc3ccc(F)cc3)ccc2S1(=O)=O | n | n | x | n | x | x
CCn1c(-c2ccccc2Cl)nn(CC(=O)Nc2ccccc2OC)c1=S | x | -20.9 | x | n | n | x
Cc1noc(NC(=O)c2ccccc2Cl)c1C#N | x | x | n | n | x | x
Cc1noc(C)c1NC(=O)NCC[C@H]1CC[C@H](NC(=O)c2ccccc2)[C@@H](CO)O1 | n | n | x | n | x | x
O=C(OCC1COc2ccccc2O1)c1ccccc1F (stereo not drawn) | n | -20 | n | n | n | n
CCNC(=O)C[C@H]1CC[C@@H]2[C@H](COC[C@H](O)CN2C(=O)Nc2ccc(Cl)c(Cl)c2)O1 | n | n | x | n | x | x
C=C(C)Cn1c(SCC(=O)O)nc2c1c(=O)[nH]c(=O)n2C | n | -12.4 | n | n | u | u
CCOC(=O)c1cnc2c(c(C)nn2C)c1Oc1ccc(OC)cc1 | n | -13.9 | n | n | n | n
Cn1c(=O)c2c(nc(N3CCOCC3)n2C/C=C/c2ccccc2)n(C)c1=O | n | -18 | n | n | n | n
CN(Cc1ccc(F)cc1)C(=O)CN1CCN(S(=O)(=O)c2ccc3c(c2)OCCCO3)CC1 | n | -18 | n | n | x | u
O=C(C[C@H]1CC[C@H]2[C@@H](COC[C@@H](O)CN2C(=O)c2ccccc2)O1)NC1Cc2ccccc2C1 | n | n | x | n | x | x
COc1ccc(OCCC(=O)OCC(=O)NCCC2=CCCCC2)cc1 | n | -24.2 | n | x | n | n
CN(CC(=O)Nc1cccc(F)c1)C(=O)Cn1c(=O)oc2ccccc21 | n | -17 | n | n | n | n
COc1cc(-c2cc3nc(NCCc4ccncc4)ccn3n2)cc(OC)c1OC | n | -18.5 | n | n | x | u
Cn1c(CCN2CCOCC2)nc2cc(NC(=O)c3cccs3)ccc21 | n | -18.1 | n | x | n | u
SMILES | F508del corr | Ecoli rRNA inh | CaV13 FRET inh | Cneo AK release | AID977621 | AID977628
Brc1ccc(Nc2ncnc3[nH]ncc23)cc1 | x | -20.4 | n | n | n | x
COc1cc(C(=O)OCC(=O)NC2CCCC2)cc(NC(=O)c2ccco2)c1OC | x | x | n | n | x | x
COC(=O)c1sc(-c2ccc(C(C)(C)C)cc2)cc1NC(=O)c1ccccc1C(=O)O | n | -16.8 | n | x | n | x
CC(=O)NS(=O)(=O)c1ccc(NC(=O)COc2ccc(C(=O)c3ccccc3)cc2)cc1 | n | -27.0 | n | n | u | x
Cc1occc1C(=O)Nc1ccc2c(c1)CCC2 | n | -13 | n | x | u | u
Cc1ccc(S(=O)(=O)Nc2ccc3c(c2)C(=O)N([C@H](C)CO)C[C@@H](C)[C@H](CN(C)S(=O)(=O)c2ccc(Cl)cc2)O3)cc1 | n | n | x | x | x | x
